[ ]: non-standard residue; d: D form. The star is where a group is joined. Dnp = O=[N+]([O-])c1ccc(*)c([N+](=O)[O-])c1; Mca = COc1ccc2c(CC(=O)*)cc(=O)oc2c1
Experiments:
Format in all cases: biochemical
Cath D [1] = target: T1, Cath D (Homo sapiens, UniProt P07339); assay: Kinetics of substrate e hydrolysis by Cath D
In short: (§1)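 Intramolecularly quenched Mca/Dnp FRET peptide, 5–100 µM, in 50 mM sodium acetate pH 4.0, with Cath E at 2.3, 4.5 or 6.8 nM, or Cath D up to 54 nM. Fluorescence (ex 340/em 405 nm) followed over 10 min. Initial velocity taken from the linear-phase slope. Vmax and Km from linear regression of the Hanes-Woolf plot (S/v vs S); kcat = Vmax/[Cath E]. Triplicate.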

Cath E = target: T2, Cath E (Homo sapiens, UniProt P14091); assay: Michaelis-Menten kinetics of substrate e hydrolysis by Cath E; details: 6.8 nM Cath E, 50 mM sodium acetate pH 4.0, 10 minutes, 37 °C
T2 sequence (P14091 54-396): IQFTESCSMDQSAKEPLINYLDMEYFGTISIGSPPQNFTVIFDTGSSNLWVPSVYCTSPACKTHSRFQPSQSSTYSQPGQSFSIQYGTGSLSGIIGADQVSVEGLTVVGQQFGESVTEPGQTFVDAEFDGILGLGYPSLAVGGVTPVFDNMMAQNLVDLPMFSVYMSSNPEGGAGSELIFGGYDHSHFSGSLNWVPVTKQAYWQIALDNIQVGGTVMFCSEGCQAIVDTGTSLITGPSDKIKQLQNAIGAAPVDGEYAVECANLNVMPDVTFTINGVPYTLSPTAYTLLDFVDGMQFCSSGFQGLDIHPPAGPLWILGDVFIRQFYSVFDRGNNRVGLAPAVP
In short: as §1

Cath D [2] = target: T1, Cath D; assay: Enzyme digestion and cleavage site identification, Cath D; details: high dose of Cath D, overnight hydrolysis; data not shown

T1 sequence (P07339 65-412): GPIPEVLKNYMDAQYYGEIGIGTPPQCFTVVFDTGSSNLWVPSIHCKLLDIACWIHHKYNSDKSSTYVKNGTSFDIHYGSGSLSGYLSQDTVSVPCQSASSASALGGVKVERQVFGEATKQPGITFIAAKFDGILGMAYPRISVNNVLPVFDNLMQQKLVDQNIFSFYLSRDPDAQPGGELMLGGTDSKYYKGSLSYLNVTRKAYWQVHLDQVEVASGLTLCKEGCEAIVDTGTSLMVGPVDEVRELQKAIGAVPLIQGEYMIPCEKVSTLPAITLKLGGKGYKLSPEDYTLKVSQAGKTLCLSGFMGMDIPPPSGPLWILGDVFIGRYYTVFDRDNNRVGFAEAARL

## Mca-AGFSLPAK(Dnp)[dR]-NH2 (SMILES COc1ccc2c(CC(=O)N[C@@H](C)C(=O)NCC(=O)N[C@@H](Cc3ccccc3)C(=O)N[C@@H](CO)C(=O)N[C@@H](CC(C)C)C(=O)N3CCC[C@H]3C(=O)N[C@@H](C)C(=O)N[C@@H](CCCCNc3ccc([N+](=O)[O-])cc3[N+](=O)[O-])C(=O)N[C@H](CCCNC(=N)N)C(N)=O)cc(=O)oc2c1) [Substrate e]
Cath D [1]; up to 54 nM Cath D, same measurement conditions (50 mM sodium acetate pH 4.0)
  Kcat/Km (catalytic efficiency), Cath D: NM ^§
Cath D [1]; up to 54 nM of Cath D, 50 mM sodium acetate pH 4.0
  cleavage by Cath D: no measurable cleavage
Cath E
  Kcat/Km (catalytic efficiency), Cath E: 16.7 µM^−1.S^−1
Cath D [2]
  cleavage sites by Cath D: two minor cleavage sites were identified, one is between the P1 and P1’ sites (-Leu^5-Pro^6-) and a secondary site was found between P3 and P4 positions (-Gly^2-Phe^3-)

From paper PMC2914798 (Biochimica et biophysica acta, 2010)
